# ChEMBL document CHEMBL5055631, “Antitumor properties of novel sesquiterpene lactone analogs as NFκB inhibitors that bind to the IKKβ ubiquitin-like domain (ULD)” (Eur J Med Chem, 2021)
# Experiments:
# Type in all cases: functional
# BT-549 = experiment: Anticancer activity against human BT-549 cells assessed as cell growth inhibition incubated for 48 hrs by SRB method
# Summary of the method: (§1)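 NCI-60 panel (DTP). Cells in RPMI 1640 with 5% FBS, 2 mM L-glutamine, seeded at 5,000–40,000 per well by doubling time and preincubated 24 h at 37 °C, 5% CO2. Time-zero plates TCA-fixed. DMSO stocks diluted in medium with gentamicin, tested at 100 μM, 10 μM, 1 μM, 0.1 μM and 10 nM for 48 h. Cells fixed with cold TCA, stained with SRB, absorbance read at 515 nm.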
# TK-10 = experiment: Anticancer activity against human TK-10 cells assessed as cell growth inhibition incubated for 48 hrs by SRB method
# Summary of the method: (§2)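 NCI-60 panel, SRB assay. Cells grown in RPMI 1640 with 5% FBS and 2 mM L-glutamine, seeded at 5,000–40,000 cells/well depending on doubling time, and preincubated 24 h at 37 °C with 5% CO2. Time-zero plates were TCA-fixed. Compounds came from DMSO stocks and were tested at 100 μM, 10 μM, 1 μM, 0.1 μM and 10 nM for 48 h. Cells were fixed with cold TCA and stained with 0.4% SRB, and the dye was solubilized in 10 mM Tris base with A515 read.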
# NCI-H23 = experiment: Anticancer activity against human NCI-H23 cells assessed as cell growth inhibition incubated for 48 hrs by SRB method; summary of the method: as §1
# OVCAR-8 = experiment: Anticancer activity against human OVCAR-8 cells assessed as cell growth inhibition incubated for 48 hrs by SRB method; summary of the method: as §1
# K562 = experiment: Anticancer activity against human K562 cells assessed as cell growth inhibition incubated for 48 hrs by SRB method
# MDA-MB-435 = experiment: Anticancer activity against human MDA-MB-435 cells assessed as cell growth inhibition incubated for 48 hrs by SRB method; summary of the method: as §1
# HOP-62 = experiment: Anticancer activity against human HOP-62 cells assessed as cell growth inhibition incubated for 48 hrs by SRB method; summary of the method: as §1
# A549 = experiment: Anticancer activity against human A549 cells assessed as cell growth inhibition incubated for 48 hrs by SRB method; summary of the method: as §1
# SF-539 = experiment: Anticancer activity against human SF-539 cells assessed as cell growth inhibition incubated for 48 hrs by SRB method
# UACC-257 = experiment: Anticancer activity against human UACC-257 assessed as cell growth inhibition incubated for 48 hrs by SRB method; summary of the method: as §2
# SW-620 = experiment: Anticancer activity against human SW-620 cells assessed as cell growth inhibition incubated for 48 hrs by SRB method
# DU-145 = experiment: Anticancer activity against human DU-145 cells assessed as cell growth inhibition incubated for 48 hrs by SRB method; summary of the method: as §1
# COLO 205 = experiment: Anticancer activity against human COLO 205 cells assessed as cell growth inhibition incubated for 48 hrs by SRB method
# RXF 393 = experiment: Anticancer activity against human RXF 393 cells assessed as cell growth inhibition incubated for 48 hrs by SRB method; summary of the method: as §1
# NCI-H522 = experiment: Anticancer activity against human NCI-H522 cells assessed as cell growth inhibition incubated for 48 hrs by SRB method
# HOP-92 = experiment: Anticancer activity against human HOP-92 cells assessed as cell growth inhibition incubated for 48 hrs by SRB method
# HT-29 = experiment: Anticancer activity against human HT29 cells assessed as cell growth inhibition incubated for 48 hrs by SRB method; summary of the method: as §1
# HCT-15 = experiment: Anticancer activity against human HCT-15 cells assessed as cell growth inhibition incubated for 48 hrs by SRB method; summary of the method: as §1
# OVCAR-4 = experiment: Anticancer activity against human OVCAR-4 cells assessed as cell growth inhibition incubated for 48 hrs by SRB method
# SF-295 = experiment: Anticancer activity against human SF-295 cells assessed as cell growth inhibition incubated for 48 hrs by SRB method; summary of the method: as §1
# HCC 2998 = experiment: Anticancer activity against human HCC 2998 cells assessed as cell growth inhibition incubated for 48 hrs by SRB method; summary of the method: as §1
# A498 = experiment: Anticancer activity against human A498 cells assessed as cell growth inhibition incubated for 48 hrs by SRB method; summary of the method: as §1
# LOX IMVI = experiment: Anticancer activity against human LOX IMVI cells assessed as cell growth inhibition incubated for 48 hrs by SRB method
# CAKI-1 = experiment: Anticancer activity against human CAKI-1 cells assessed as cell growth inhibition incubated for 48 hrs by SRB method; summary of the method: as §1
# U-251 = experiment: Anticancer activity against human U-251 cells assessed as cell growth inhibition incubated for 48 hrs by SRB method; summary of the method: as §2
# PC-3 = experiment: Anticancer activity against human PC-3 cells assessed as cell growth inhibition incubated for 48 hrs by SRB method; summary of the method: as §1
# RPMI-8226 = experiment: Anticancer activity against human RPMI-8226 cells assessed as cell growth inhibition incubated for 48 hrs by SRB method
# SK-MEL-28 = experiment: Anticancer activity against human SK-MEL-28 cells assessed as cell growth inhibition incubated for 48 hrs by SRB method; summary of the method: as §1
# T47D = experiment: Anticancer activity against human T47D cells assessed as cell growth inhibition incubated for 48 hrs by SRB method; summary of the method: as §1
# CCRF-CEM = experiment: Anticancer activity against human CCRF-CEM cells assessed as cell growth inhibition incubated for 48 hrs by sulforhodamine B assay
# UO-31 = experiment: Anticancer activity against human UO-31 cells assessed as cell growth inhibition incubated for 48 hrs by SRB method
# Summary of the method: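 NCI-60 panel, SRB assay. Time-zero plates were TCA-fixed. Compounds came from DMSO stocks and were tested at 100 μM, 10 μM, 1 μM, 0.1 μM and 10 nM for 48 h. Cells were fixed with cold TCA and stained with 0.4% SRB, and the dye was solubilized in 10 mM Tris base with A515 read.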
# SF-268 = experiment: Anticancer activity against human SF-268 cells assessed as cell growth inhibition incubated for 48 hrs by SRB method; summary of the method: as §1
# NCI-H226 = experiment: Anticancer activity against human NCI-H226 cells assessed as cell growth inhibition incubated for 48 hrs by SRB method; summary of the method: as §1
# MDA-MB-468 = experiment: Anticancer activity against human MDA-MB-468 cells assessed as cell growth inhibition incubated for 48 hrs by SRB method; summary of the method: as §1
# M14 = experiment: Anticancer activity against human M14 cells assessed as cell growth inhibition incubated for 48 hrs by SRB method; summary of the method: as §1
# MOLT-4 = experiment: Anticancer activity against human MOLT-4 assessed as cell growth inhibition incubated for 48 hrs by SRB method
# ACHN = experiment: Anticancer activity against human ACHN cells assessed as cell growth inhibition incubated for 48 hrs by SRB method; summary of the method: as §1
# [1] = Anticancer activity against human HS 578T cells assessed as cell growth inhibition incubated for 48 hrs by SRB method
# IGROV-1 = experiment: Anticancer activity against human IGROV-1 cells assessed as cell growth inhibition incubated for 48 hrs by SRB method; summary of the method: as §1
# EKVX = experiment: Anticancer activity against human EKVX cells assessed as cell growth inhibition incubated for 48 hrs by SRB method; summary of the method: as §1
# NCI/ADR-RES = experiment: Anticancer activity against human NCI/ADR-RES cells assessed as cell growth inhibition incubated for 48 hrs by SRB method; summary of the method: as §1
smiles,measurement,setting,value
C=C1C(=O)O[C@H]2[C@H]1CC/C(COC(=O)NCc1cc(OC)cc(OC)c1)=C\CC[C@@]1(C)O[C@@H]21,GI50,BT-549,1.61 µM
same,GI50,TK-10,1.59 µM
same,GI50,NCI-H23,1.84 µM
same,GI50,OVCAR-8,1.7 µM
same,GI50,K562,1.57 µM
same,GI50,MDA-MB-435,1.99 µM
same,GI50,HOP-62,3.06 µM
same,GI50,A549,2.58 µM
same,GI50,SF-539,1.54 µM
same,GI50,UACC-257,0.27 µM
same,GI50,SW-620,1.12 µM
same,GI50,DU-145,1.51 µM
same,GI50,COLO 205,1.35 µM
same,GI50,RXF 393,1.29 µM
same,GI50,NCI-H522,0.34 µM
same,GI50,HOP-92,1.42 µM
same,GI50,HT-29,1.2 µM
same,GI50,HCT-15,0.77 µM
same,GI50,OVCAR-4,2.12 µM
same,GI50,SF-295,7.78 µM
same,GI50,HCC 2998,1.94 µM
same,GI50,A498,2.98 µM
same,GI50,LOX IMVI,0.54 µM
same,GI50,CAKI-1,2.11 µM
same,GI50,U-251,3.16 µM
same,GI50,PC-3,1.66 µM
same,GI50,RPMI-8226,1.8 µM
same,GI50,SK-MEL-28,1.66 µM
same,GI50,T47D,4.12 µM
same,GI50,CCRF-CEM,0.47 µM
same,GI50,UO-31,0.68 µM
same,GI50,SF-268,2.46 µM
same,GI50,NCI-H226,2.02 µM
same,GI50,MDA-MB-468,0.58 µM
same,GI50,M14,1.64 µM
same,GI50,MOLT-4,2 µM
same,GI50,ACHN,1.7 µM
same,GI50,[1],0.58 µM
same,GI50,IGROV-1,1.54 µM
same,GI50,EKVX,2.06 µM
same,GI50,NCI/ADR-RES,1.82 µM
C=C1C(=O)O[C@H]2[C@H]1CC/C(COC(=O)NCc1ccccc1OC)=C\CC[C@@]1(C)O[C@@H]21,GI50,BT-549,1.47 µM
same,GI50,TK-10,1.38 µM
same,GI50,NCI-H23,1.74 µM
same,GI50,OVCAR-8,1.78 µM
same,GI50,K562,0.82 µM
same,GI50,MDA-MB-435,1.7 µM
same,GI50,HOP-62,3.69 µM
same,GI50,A549,3.07 µM
same,GI50,SF-539,1.53 µM
same,GI50,UACC-257,1.35 µM
same,GI50,SW-620,0.76 µM
same,GI50,DU-145,1.68 µM
same,GI50,COLO 205,1.75 µM
same,GI50,RXF 393,1.27 µM
same,GI50,NCI-H522,0.35 µM
same,GI50,HOP-92,1.49 µM
same,GI50,HT-29,1.22 µM
same,GI50,HCT-15,1.04 µM
same,GI50,OVCAR-4,1.57 µM
same,GI50,SF-295,5.02 µM
same,GI50,HCC 2998,1.82 µM
same,GI50,A498,2.26 µM
same,GI50,LOX IMVI,1.43 µM
same,GI50,CAKI-1,3.23 µM
same,GI50,U-251,2.2 µM
same,GI50,PC-3,1.79 µM
same,GI50,RPMI-8226,1.77 µM
same,GI50,SK-MEL-28,1.71 µM
same,GI50,T47D,3.4 µM
same,GI50,CCRF-CEM,0.48 µM
same,GI50,UO-31,1.04 µM
same,GI50,SF-268,2.2 µM
same,GI50,NCI-H226,2.11 µM
same,GI50,MDA-MB-468,0.66 µM
same,GI50,M14,1.1 µM
same,GI50,MOLT-4,2.53 µM
same,GI50,ACHN,1.16 µM
same,GI50,[1],0.49 µM
same,GI50,IGROV-1,1.48 µM
same,GI50,EKVX,1.98 µM
same,GI50,NCI/ADR-RES,2.29 µM
